# Results published in ChEMBL document CHEMBL3352814, “Design, synthesis and biological evaluation of biphenylamide derivatives as Hsp90 C-terminal inhibitors” (Eur J Med Chem, 2015).
# Assays:
# [1] = Antiproliferative activity against human SKBR3 cells after 72 hrs by MTS/PMS assay; assay type: functional, cell-based; details: SK-BR-3, 72 h
# Procedure, shortened: (§1)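 Cells kept in 1:1 Advanced DMEM/F12 with non-essential amino acids, 2 mM L-glutamine, penicillin/streptomycin and 10% FBS at 37 °C, 5% CO2. Seeded 2000 cells/well, attached overnight, then given compound at varying concentrations in DMSO (1% final) for 72 h. Viable cells read by MTS/PMS. Normalised to 1% DMSO wells as 100% proliferation. IC50 from separate experiments run in triplicate.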
# MCF7 = test: Antiproliferative activity against human MCF7 cells after 72 hrs by MTS/PMS assay; assay type: functional, cell-based; details: MCF7, 72 h; procedure, shortened: as §1
SMILES,IC50 [1] [µM],IC50 (MCF7) [µM]
COc1cccc(-c2cc(C(=O)Nc3cccc(-c4ccc(OC5CCN(C)CC5)cc4)c3)ccc2OC)c1,3.65,1.25
Cc1ccc(C(=O)Nc2ccc(-c3ccc(OC4CCN(C)CC4)cc3)cc2)cc1I,0.93,1.17
COc1cccc(-c2cc(C(=O)Nc3ccc(-c4ccc(OC5CCN(C)CC5)cc4)cc3C)ccc2OC)c1,2.47,1.43
COc1ccc(C(=O)Nc2ccc(-c3ccc(OC4CCN(C)CC4)cc3)cc2)cc1-c1cccc([N+](=O)[O-])c1,0.4,1.09
COc1ccc(C(=O)Nc2ccc(-c3ccc(OC4CCN(C)CC4)cc3)cc2)cc1-c1cccc(NC(C)=O)c1,3.37,1.43
COc1cccc(-c2cc(C(=O)Nc3ccc(-c4ccc(OC5CCN(C)CC5)cc4NC(C)=O)cc3)ccc2OC)c1,3.39,1.36
COc1cccc(-c2cc(C(=O)Nc3ccc(-c4ccc(OC5CCN(C)CC5)cc4)cc3Cl)ccc2OC)c1,4.29,1.8
COc1cccc(-c2cc(C(=O)Nc3ccc(-c4ccc(OC5CCN(C)CC5)cc4C)cc3)ccc2OC)c1,1.18,1.21
COc1ccc(-c2cc(C(=O)Nc3ccc(-c4ccc(OC5CCN(C)CC5)cc4)cc3)ccc2OC)cc1,0.63,0.79
CN1CCC(Oc2ccc(-c3ccc(NC(=O)c4ccc(Cl)cc4Cl)cc3)cc2)CC1,0.8,1.37
CC(=O)Oc1ccc(C(=O)Nc2cccc(-c3ccc(OC4CCN(C)CC4)cc3)c2)cc1CC=C(C)C,3.47,2.71
CN1CCC(Oc2ccc(-c3ccc(NC(=O)c4ccccc4)cc3)cc2)CC1,4.13,3.95
CN1CCC(Oc2ccc(-c3ccc(NC(=O)c4ccccc4-c4ccccc4)cc3)cc2)CC1,6.26,6.67
CN1CCC(Oc2ccc(-c3ccc(NC(=O)c4ccc(Cl)c(Cl)c4)cc3)cc2)CC1,1.2,1.6
COc1ccc(C(=O)Nc2ccc(-c3ccc(OC4CCN(C)CC4)cc3)cc2)cc1-c1cccc(O)c1,1.56,1.08
CC(=O)Oc1ccc(C(=O)Nc2ccc(-c3ccc(OC4CCN(C)CC4)cc3)cc2)cc1CC=C(C)C,1.82,1.37
CN1CCC(Oc2ccc(-c3ccc(NC(=O)c4cc5ccccc5s4)cc3)cc2)CC1,1.32,2.01
COc1ccc(C(=O)Nc2ccc(-c3ccc(OC4CCN(C)CC4)cc3)cc2)cc1-c1ccc(Cl)cc1,1.06,0.82
COc1cccc(-c2cc(C(=O)Nc3ccc(-c4ccc(OC5CCN(C)CC5)cc4)nc3)ccc2OC)c1,1.21,1.02
COc1cccc(-c2cc(C(=O)Nc3ccc(-c4ccc(OC5CCN(C)CC5)c(Cl)c4)cc3)ccc2OC)c1,1.84,1.48
CN1CCC(Oc2ccc(-c3ccc(NC(=O)c4ccc5ncccc5c4)cc3)cc2)CC1,1.31,2.07
COc1cccc(-c2cc(C(=O)Nc3ccc(-c4ccc(OC5CCN(C)CC5)cc4N)cc3)ccc2OC)c1,2.13,1.76
COc1cccc(-c2cc(C(=O)Nc3ccc(-c4ccc(OC5CCN(C)CC5)cc4)c(NC(C)=O)c3)ccc2OC)c1,2.52,4.66
COc1cccc(-c2cc(C(=O)Nc3ccc(-c4ccc(OC5CCN(C)CC5)cc4)cn3)ccc2OC)c1,1.07,1.15
COc1cccc(-c2cc(C(=O)Nc3ccc(-c4ccc(OC5CCN(C)CC5)cc4)cc3OC)ccc2OC)c1,3.92,1.22
COc1cccc(-c2cc(C(=O)Nc3ccc(-c4ccc(OC5CCN(C)CC5)cc4)cc3[N+](=O)[O-])ccc2OC)c1,3.4,1.15
CC(C)=CCc1cc(NC(=O)Nc2cc3ccc(OC4CCN(C)CC4)c(C)c3oc2=O)ccc1O,0.39,0.37
COc1cccc(-c2cc(C(=O)Nc3ccc(-c4ccc(OC5CCN(C)CC5)nc4)cc3)ccc2OC)c1,1.67,1.56
